PMC3174055 (Biochemical Journal, 2011)
Values joined by “and” are separate entries in the source; they are usually repeats but may differ in a detail not shown here. Identical values can stand only once.

Tests used:
[1] = Plasma pharmacokinetics in mice; format: in vivo, CD-1 mice; details: male, CD-1, mouse, ip, 10 mg/kg
U87MG xenograft = assay: U87MG tumour xenograft efficacy and toxicity; format: in vivo, Rag1−/− or NIH-III mice; details: QD×14, BEZ-235 15 mg/kg, A66 100 mg/kg
Outline: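 U87MG cells (5×10^6, s.c. in PBS) in SPF Rag1−/− or NIH-III mice; treatment started at tumours of about 7 mm. Daily i.p. dosing for 14 days (10 ml/kg, free base). Test compound in 20% hydroxypropyl-β-cyclodextrin; reference inhibitor in 10% ethanol; controls given vehicle. Caliper volume (L×w²)×π/6; daily body weight and toxicity checks; mice killed at >20% weight loss.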

SK-OV-3 xenograft = assay: SK-OV-3 tumour xenograft efficacy and toxicity; format: in vivo, Rag1−/− or NIH-III mice; details: QD×21, BEZ-235 15 mg/kg, A66 100 mg/kg
Outline: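 SPF Rag1−/− or NIH-III mice, 5×10^6 SK-OV-3 cells s.c. in PBS; dosing began at about 7 mm tumours. I.p., 10 ml/kg. Test compound (20% hydroxypropyl-β-cyclodextrin): 100 mg/kg QD×21 or 75 mg/kg BID×16, injections ≥~8 h apart. Reference inhibitor (10% ethanol): 15 mg/kg QD×21. Vehicle controls; 7–8 mice/group. Caliper volume (L×w²)×π/6; daily body weight; final-day TGI; ANOVA-Bonferroni.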

HCT-116 xenograft = assay: HCT-116 tumour xenograft efficacy and toxicity; format: in vivo, Rag1−/− or NIH-III mice; details: QD×7, BEZ-235 10 mg/kg, A66 100 mg/kg
Outline: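 HCT-116 xenografts from 5×10^6 cells s.c. in PBS, in SPF Rag1−/− or NIH-III mice. Once-daily i.p. dosing for 7 days from tumours of about 7 mm. Test compound in 20% hydroxypropyl-β-cyclodextrin; reference inhibitor at 10 mg/kg in 10% ethanol; vehicle controls. Caliper volumes by (L×w²)×π/6; daily weights; euthanasia if weight loss exceeded 20%.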

[2] = tested on: phosphorylation of Akt/PKB (Ser473, Thr308); assay: Insulin-stimulated activation of Akt/PKB in cell lines, Western blotting; format: cell-based; details: for inhibition of insulin-stimulated phosphorylation of Akt/PKB Ser473 and Thr308: cell lines that lack the H1047R mutation, drug 15 min, then 500 nM insulin 5 min; for inhibition of insulin-stimulated activation of Akt/PKB: MCF7 cells
Outline: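 Cells serum-starved overnight, then exposed to test compound or DMSO vehicle for 15 min and stimulated with 500 nM insulin for 5 min. Lysates separated by SDS/PAGE, 20 μg protein per lane except T47D, SK-OV-3 and MCF7, and Western blotted for Akt/PKB phosphorylation.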

[3] = tested on: panel of 110 protein kinases; assay: Protein kinase profiling, panel of 110 protein kinases; format: biochemical; details: 10 μM, Supplementary Figure S1
p110γ = p110γ (Homo sapiens, UniProt P48736); assay: PI3K; format: biochemical; details: read-out: IC50 against p110γ; HTRF assay
p110α E545K = p110α E545K (Homo sapiens, UniProt P42336, E545K); assay: PI3K; format: biochemical; details: read-out: IC50 against p110α E545K; HTRF assay
p110δ = p110δ (Homo sapiens, UniProt O00329); assay: PI3K; format: biochemical; details: read-out: IC50 against p110δ; HTRF assay
p110α H1047R = p110α H1047R (Homo sapiens, UniProt P42336, H1047R); assay: PI3K; format: biochemical; details: read-out: IC50 against p110α H1047R; HTRF assay
[4] = tested on: Akt/PKB activation in PTEN-deficient cell lines; details: cited from earlier work
p110α = p110α (Homo sapiens, UniProt P42336); assay: PI3K; format: biochemical; details: read-out: IC50 against p110α; HTRF assay
Chain of p110α (P42336 whole entry): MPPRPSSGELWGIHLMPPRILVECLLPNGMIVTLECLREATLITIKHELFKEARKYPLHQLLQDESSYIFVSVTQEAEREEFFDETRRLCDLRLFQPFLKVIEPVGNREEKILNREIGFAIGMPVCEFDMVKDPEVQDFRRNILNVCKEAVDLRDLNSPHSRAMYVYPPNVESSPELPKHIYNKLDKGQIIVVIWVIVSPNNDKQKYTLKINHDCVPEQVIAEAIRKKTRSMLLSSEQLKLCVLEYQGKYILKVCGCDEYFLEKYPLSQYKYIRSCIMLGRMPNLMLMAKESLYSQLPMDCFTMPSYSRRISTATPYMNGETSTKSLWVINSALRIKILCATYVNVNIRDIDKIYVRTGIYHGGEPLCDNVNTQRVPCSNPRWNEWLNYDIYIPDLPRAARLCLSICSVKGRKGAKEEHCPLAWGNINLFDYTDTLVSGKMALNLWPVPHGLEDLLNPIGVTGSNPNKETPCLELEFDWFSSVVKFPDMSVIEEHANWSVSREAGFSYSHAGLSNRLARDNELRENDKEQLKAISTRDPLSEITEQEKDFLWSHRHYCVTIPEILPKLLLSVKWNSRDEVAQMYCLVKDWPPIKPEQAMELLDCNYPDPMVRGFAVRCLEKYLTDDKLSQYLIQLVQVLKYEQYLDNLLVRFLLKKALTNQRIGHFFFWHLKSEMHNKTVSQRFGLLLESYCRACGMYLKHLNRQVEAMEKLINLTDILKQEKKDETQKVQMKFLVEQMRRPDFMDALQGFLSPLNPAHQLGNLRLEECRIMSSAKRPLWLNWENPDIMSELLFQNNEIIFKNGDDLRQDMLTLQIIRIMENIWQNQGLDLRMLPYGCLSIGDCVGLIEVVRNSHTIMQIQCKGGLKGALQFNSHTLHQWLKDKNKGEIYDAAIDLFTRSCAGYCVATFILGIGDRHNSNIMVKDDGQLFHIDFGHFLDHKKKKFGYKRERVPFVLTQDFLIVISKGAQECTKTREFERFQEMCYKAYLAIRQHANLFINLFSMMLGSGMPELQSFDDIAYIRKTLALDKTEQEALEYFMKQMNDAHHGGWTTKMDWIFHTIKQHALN
Chain of p110α (P27986 whole entry partner): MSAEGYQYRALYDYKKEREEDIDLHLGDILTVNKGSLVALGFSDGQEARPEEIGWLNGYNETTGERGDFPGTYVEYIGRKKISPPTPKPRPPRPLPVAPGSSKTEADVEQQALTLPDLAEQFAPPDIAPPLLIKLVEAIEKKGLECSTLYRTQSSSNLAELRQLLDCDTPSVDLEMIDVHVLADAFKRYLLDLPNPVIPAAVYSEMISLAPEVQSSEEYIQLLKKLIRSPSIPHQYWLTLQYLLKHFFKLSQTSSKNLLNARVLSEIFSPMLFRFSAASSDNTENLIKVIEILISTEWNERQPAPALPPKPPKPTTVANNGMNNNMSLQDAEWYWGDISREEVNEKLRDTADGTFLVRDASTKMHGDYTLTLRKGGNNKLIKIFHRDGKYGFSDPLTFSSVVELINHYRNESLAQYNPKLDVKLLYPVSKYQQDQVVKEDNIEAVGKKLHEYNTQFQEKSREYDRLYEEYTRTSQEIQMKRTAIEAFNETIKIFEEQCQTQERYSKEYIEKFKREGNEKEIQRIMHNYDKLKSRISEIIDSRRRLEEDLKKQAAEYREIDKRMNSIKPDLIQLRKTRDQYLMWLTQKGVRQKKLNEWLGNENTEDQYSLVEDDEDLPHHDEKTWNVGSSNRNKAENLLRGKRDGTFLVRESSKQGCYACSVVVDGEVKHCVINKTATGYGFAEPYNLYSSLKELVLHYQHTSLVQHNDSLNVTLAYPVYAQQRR

Chain of p110γ (P48736 whole entry): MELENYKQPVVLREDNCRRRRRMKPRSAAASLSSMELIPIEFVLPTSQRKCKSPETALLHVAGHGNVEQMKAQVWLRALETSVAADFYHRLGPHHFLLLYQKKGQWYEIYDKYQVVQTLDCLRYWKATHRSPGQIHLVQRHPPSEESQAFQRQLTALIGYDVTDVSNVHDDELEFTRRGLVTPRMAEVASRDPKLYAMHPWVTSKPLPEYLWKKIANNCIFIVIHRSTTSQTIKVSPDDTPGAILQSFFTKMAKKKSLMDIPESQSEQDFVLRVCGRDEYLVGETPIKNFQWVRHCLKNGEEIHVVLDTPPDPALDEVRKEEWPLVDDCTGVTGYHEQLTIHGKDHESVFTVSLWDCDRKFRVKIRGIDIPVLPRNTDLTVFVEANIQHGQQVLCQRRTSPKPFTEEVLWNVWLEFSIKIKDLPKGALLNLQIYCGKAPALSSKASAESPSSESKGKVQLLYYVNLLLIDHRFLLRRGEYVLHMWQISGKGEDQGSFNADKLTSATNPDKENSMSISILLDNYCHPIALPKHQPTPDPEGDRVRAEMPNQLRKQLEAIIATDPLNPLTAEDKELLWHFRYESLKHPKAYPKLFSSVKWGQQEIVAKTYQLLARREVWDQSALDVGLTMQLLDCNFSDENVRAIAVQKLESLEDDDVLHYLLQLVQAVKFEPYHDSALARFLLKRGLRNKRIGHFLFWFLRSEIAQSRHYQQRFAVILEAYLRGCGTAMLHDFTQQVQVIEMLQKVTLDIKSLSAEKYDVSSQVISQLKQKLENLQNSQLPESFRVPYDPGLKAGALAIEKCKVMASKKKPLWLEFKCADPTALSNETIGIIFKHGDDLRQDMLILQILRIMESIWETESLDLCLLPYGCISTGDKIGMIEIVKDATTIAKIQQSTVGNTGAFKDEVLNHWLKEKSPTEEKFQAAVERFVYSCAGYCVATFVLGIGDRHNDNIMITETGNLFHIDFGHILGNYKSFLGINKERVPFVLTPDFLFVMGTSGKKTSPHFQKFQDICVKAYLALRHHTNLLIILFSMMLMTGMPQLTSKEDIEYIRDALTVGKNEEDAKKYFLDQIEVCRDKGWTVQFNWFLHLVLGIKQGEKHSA
Chain of p110α H1047R (P42336 whole entry H1047R): as the sequence (P42336 whole entry) above, with H1047R counted along it
Chain of p110α H1047R (P27986 whole entry partner): as the sequence (P27986 whole entry partner) above
Chain of p110δ (O00329 whole entry): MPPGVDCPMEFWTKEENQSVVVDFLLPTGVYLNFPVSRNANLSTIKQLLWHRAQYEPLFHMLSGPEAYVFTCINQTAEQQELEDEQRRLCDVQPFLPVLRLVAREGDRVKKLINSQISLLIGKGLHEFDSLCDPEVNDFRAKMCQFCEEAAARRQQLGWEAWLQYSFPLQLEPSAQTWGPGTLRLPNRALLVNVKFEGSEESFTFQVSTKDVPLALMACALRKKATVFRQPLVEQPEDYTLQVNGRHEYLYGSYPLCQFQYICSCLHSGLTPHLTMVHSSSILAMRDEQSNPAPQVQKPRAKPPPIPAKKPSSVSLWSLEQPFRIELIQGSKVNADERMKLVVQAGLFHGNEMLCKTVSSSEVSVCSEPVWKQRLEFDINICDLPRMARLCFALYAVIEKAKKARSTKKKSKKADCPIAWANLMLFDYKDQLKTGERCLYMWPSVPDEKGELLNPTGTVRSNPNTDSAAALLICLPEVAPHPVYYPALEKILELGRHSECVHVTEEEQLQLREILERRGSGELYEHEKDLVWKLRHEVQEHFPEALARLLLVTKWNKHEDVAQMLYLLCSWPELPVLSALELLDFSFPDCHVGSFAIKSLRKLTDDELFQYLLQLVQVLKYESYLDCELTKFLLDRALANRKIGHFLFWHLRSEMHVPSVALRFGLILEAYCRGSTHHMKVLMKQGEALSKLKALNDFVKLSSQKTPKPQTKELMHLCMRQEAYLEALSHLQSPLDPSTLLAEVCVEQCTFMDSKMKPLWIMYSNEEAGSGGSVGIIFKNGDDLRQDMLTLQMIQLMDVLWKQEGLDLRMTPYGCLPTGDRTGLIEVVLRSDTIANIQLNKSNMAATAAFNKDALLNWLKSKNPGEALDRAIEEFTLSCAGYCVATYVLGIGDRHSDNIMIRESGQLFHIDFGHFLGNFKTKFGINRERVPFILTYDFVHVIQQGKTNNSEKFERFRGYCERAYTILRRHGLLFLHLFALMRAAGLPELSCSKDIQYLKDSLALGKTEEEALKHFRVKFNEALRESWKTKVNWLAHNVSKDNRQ
Chain of p110δ (P27986 whole entry partner): as the sequence (P27986 whole entry partner) above
Chain of p110α E545K (P42336 whole entry E545K): as the sequence (P42336 whole entry) above, with E545K counted along it
Chain of p110α E545K (P27986 whole entry partner): as the sequence (P27986 whole entry partner) above

Cn1c(=O)n(-c2ccc(C(C)(C)C#N)cc2)c2c3cc(-c4cnc5ccccc5c4)ccc3ncc21 [BEZ-235]
AUC [1]: 7.33 µM·h
Cmax [1]: 1860 nM
Tmax [1]: 0.25 h
half-life [1]: 2.73 h
effect on tumour volume / growth (U87MG xenograft; U87MG xenograft): significantly reduced
BWL nadir (%) (U87MG xenograft; U87MG, intraperitoneal): −8.4±5.4%
Number of deaths/n (U87MG xenograft; U87MG, intraperitoneal): 0/5
body weight loss / tolerability (SK-OV-3 xenograft): moderate body weight loss
BWL nadir (%) (SK-OV-3 xenograft; intraperitoneal): −9.5±6.6%
Number of deaths/n (SK-OV-3 xenograft; intraperitoneal): four and 4/7
BWL nadir (%) (HCT-116 xenograft; HCT-116, intraperitoneal): −5.9±1.8%
Number of deaths/n (HCT-116 xenograft; HCT-116, intraperitoneal): 0/7
effect on tumour volume (HCT-116 xenograft; HCT-116 xenograft): had no effect

Cc1ccccc1-n1c(Cn2cnc3c(N)ncnc32)nc2cccc(C)c2c1=O [IC87114]
inhibition of insulin-stimulated phosphorylation of Akt/PKB Ser473 and Thr308 [2]: not inhibited
inhibitory effects on panel of 110 protein kinases [3]: do not have any major effects

O=c1cc(N2CCOCC2)oc2c(-c3ccccc3)cccc12 [LY294002]
inhibition of phosphorylation of Akt/PKB Ser473 and Thr308 ([2]; all cell lines tested): sensitive
inhibition of insulin-stimulated phosphorylation of Akt/PKB Ser473 and Thr308 [2]: effective

Cc1ccc([N+](=O)[O-])cc1S(=O)(=O)N(C)/N=C/c1cnc2ccc(Br)cn12 [PIK-75]
inhibition of insulin-stimulated activation of Akt/PKB [2]: partial inhibitory effect
inhibition of insulin-stimulated phosphorylation of Akt/PKB Ser473 and Thr308 [2]: less effective
IC50 (p110γ): 33 nM
inhibitory effects on panel of 110 protein kinases [3]: inhibited a large number of protein kinases

Cc1cc(C(C)Nc2ccccc2)c2nc(N3CCOCC3)cc(=O)n2c1 (stereo not shown) [TGX-221]
inhibition of insulin-stimulated activation of Akt/PKB [2]: partial inhibitory effect
inhibition of insulin-stimulated phosphorylation of Akt/PKB Ser473 and Thr308 [2]: not inhibited
IC50 (p110γ): > 1250 nM
IC50 (p110α E545K): > 1000 nM
IC50 (p110δ): 130 nM
IC50 (p110α H1047R): > 1000 nM
concentration required to induce reduction in Akt/PKB activation [4]: 2 µM
inhibitory effects on panel of 110 protein kinases [3]: do not have any major effects
IC50 (p110α): > 1000 nM

COC[C@H]1OC(=O)c2coc3c2[C@@]1(C)C1=C(C3=O)[C@@H]2CCC(=O)[C@@]2(C)C[C@H]1OC(C)=O [wortmannin]
inhibition of insulin-stimulated phosphorylation of Akt/PKB Ser473 and Thr308 [2]: effective
